Data published in PMC7157925 (Steroids, 2003).

Experiments:
[1] = tested on: endothelin-converting enzyme; details: ref [20]; cited from earlier work
[2] = tested on: HSV-2; experiment: Virucidal assay; parameters: species or system herpes simplex virus type 2; details: HSV-2 suspension incubated with compound 1 h at 37 °C
Method in brief: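 HSV-2 strain G suspension (4×10^5 PFU) mixed with an equal volume of maintenance medium (MEM, 1.5% bovine serum), with or without various concentrations of test compound, 1 h at 37 °C. Samples then diluted in cold maintenance medium, and residual infectivity titrated by plaque formation on Vero cells. Compound stock 10 mg/ml in DMSO, filter-sterilized. VC50 is the concentration inactivating virions by 50%.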

[3] = tested on: HSV-2 strain G; experiment: Antiviral assay, reduction of virus plaque formation in Vero cells; format: cell-based, herpes simplex virus type 2; details: at a concentration up to 50 μg/ml

Structure (SMILES) | Activity in the endothelin-converting enzyme assay [1] | VC50, concentration required to inactivate virus by 50%±S.D. [2] [µg/mL] | Activity against HSV-2 [3]
C=CCCC[C@@H](C)[C@H]1CC[C@H]2[C@@H]3CC[C@H]4C[C@H](OS(=O)(=O)O)[C@@H](OS(=O)(=O)O)C[C@]4(C)[C@H]3CC[C@]12C [Compound 19, Halistanol disulfate B] | active |  | 
CC(C)CCC[C@@H](C)[C@H]1CC[C@H]2[C@@H]3CC[C@H]4C[C@H](O)[C@@H](O)C[C@]4(C)[C@H]3CC[C@]12C [Compound 5, 2β,3α-Dihydroxy-5α-cholestane] |  | > 100 | not active
